Assays:
Type in all cases: functional
Mus musculus [1] = assay: Antimaximal electroshock seizure (MES) activity in mice after peroral administration of 100 mg/kg of compound; 0/5; settings: route oral
Mus musculus [2] = assay: Antireserpine activity (RES) of mice after peroral administration of 100 mg/kg of compound; Moderate inhibition (51-71%); settings: route oral
Mus musculus [3] = assay: Antiexploratory activity (EXPL) of mice determined by an antimex activity meter, 50 mg/kg of dose was administered perorally; No inhibition; settings: route oral
Canis familiaris [4] = assay: Inhibition of apomorphine induced emesis in dogs at 1 mg/kg of dose.; settings: Canis lupus familiaris
How it was run: (§1)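 Beagle dogs (10-15 kg), groups of three, given compound po in a gelatin capsule; 2 h later apomorphine hydrochloride 0.3 mg/kg sc. Vomiting counted for 1 h; mean inhibition as percent of control. ED50 is the dose giving 50% inhibition of emesis, by Litchfield-Wilcoxon.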

Canis familiaris [5] = assay: Inhibition of apomorphine induced emesis in dogs when administered perorally; settings: Canis lupus familiaris, po; how it was run: as §1
Mus musculus [6] = assay: Antiexploratory activity (EXPL) of mice determined by an antimex activity meter, 10 mg/kg of dose was administered perorally; settings: route oral
How it was run: (§2)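 Male Std-ddY mice (20-25 g), five per dose, given compound orally in 0.5% aqueous tragacanth. Two hours later each mouse was placed in the activity-meter cage and locomotor activity was counted for 3 min. Suppression is expressed as percent inhibition of control. ED50 (dose giving 50% inhibition) calculated by Litchfield-Wilcoxon.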

Mus musculus [7] = assay: Inhibition of conditioned avoidance response in mice when administered perorally; settings: po
How it was run: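 One-way active avoidance in male Std-ddY mice in a dark/light two-compartment box. Mice trained to move to the lit side on a warning stimulus to escape floor shock; groups of 10 avoiding at >80% in 10 trials. Compound po in 0.5% tragacanth. ED50 is the dose halving avoidance rate (Litchfield-Wilcoxon).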

Mus musculus [8] = assay: Concentration of compound that causes catalepsy in the mice when administered perorally; settings: po
How it was run: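 Male Std-ddY mice were dosed orally, vehicle 0.5% aqueous tragacanth. At 2 h, forepaws were placed on a rod 4.5 cm high. Failure to remove the paws within 30 s in three successive trials was scored cataleptic. ED50 was the dose giving catalepsy in 50% of mice (Litchfield-Wilcoxon).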

Mus musculus [9] = assay: Concentration of compound that causes ptosis in the mice when administered perorally; settings: po
How it was run: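 Five male Std-ddY mice per group were dosed orally in 0.5% aqueous tragacanth. At 2 h, eyelid closure was scored macroscopically (8 open to 0 fully closed). Group mean scores formed a dose-response curve. ED50 was the dose reducing the mean score to 50%.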

Mus musculus [10] = assay: Antiexploratory activity (EXPL) of mice determined by an antimex activity meter, when administered perorally; settings: po; how it was run: as §2
Mus musculus [11] = assay: (§3) 3,4 -Dihydroxy phenylacetic acid (DOPAC) levels in mouse brain at 10 mg/kg dose.
How it was run: (§4)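 Male Std-ddY mice (20-25 g) dosed orally with compound dissolved or suspended in 0.5% aqueous tragacanth. DOPAC measured fluorometrically after purification by column chromatography on Sephadex G-10 and QAE-Sephadex. Brains from five mice per compound pooled for the determination.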

Mus musculus [12] = assay: The homovanillic acid (HVA)levels in mouse brain at 10 mg/kg of dose.
How it was run: (§5)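 Male Std-ddY mice (20-25 g) dosed orally with compound in 0.5% aqueous tragacanth (solution or suspension). Brain homovanillic acid (HVA) determined by a published method. Brains from five mice per compound pooled for one determination.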

Mus musculus [13] = assay: The homovanillic acid (HVA)levels in mouse brain at 50 mg/kg of dose.; how it was run: as §5
Mus musculus [14] = assay: Antiexploratory activity (EXPL) of mice determined by an antimex activity meter, 50 mg/kg of dose was administered perorally; settings: route oral; how it was run: as §2
Mus musculus [15] = assay: (§6) 3,4 -Dihydroxy phenylacetic acid (DOPAC) levels in mouse brain at 50 mg/kg dose.; how it was run: as §4
Rattus norvegicus = assay: Inhibition of self stimulation response in rats when administered perorally.; settings: po
How it was run: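 Male Wistar HLA rats (300-400 g) with chronic electrodes implanted in the lateral posterior hypothalamus; only rats lever-pressing steadily at 50-100/min were used. Compound given po in 0.5% tragacanth. Self-stimulation counted for 10 min before and 2 h after dosing. ED50 is the dose giving ≥50% rate inhibition in 50% of rats (Litchfield-Wilcoxon).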

Mus musculus [16] = assay: Antimaximal electroshock seizure (MES) activity in mice after peroral administration of 10 mg/kg of compound; 0/5; settings: route oral
Mus musculus [17] = assay: Antimaximal electroshock seizure (MES) activity in mice after peroral administration of 100 mg/kg of compound; 5/5; settings: route oral
Mus musculus [18] = assay: Antiexploratory activity (EXPL) of mice determined by an antimex activity meter,100 mg/kg of dose was administered perorally
Mus musculus [19] = assay: Antitremorine activity(TRM) of mice after peroral administration of 100 mg/kg of compound; Moderate inhibition (51-71%); settings: route oral
Mus musculus [20] = assay: Antireserpine activity (RES) of mice after peroral administration of 100 mg/kg of compound; No inhibition; settings: route oral
Mus musculus [21] = assay: Antireserpine activity (RES) of mice after peroral administration of 50 mg/kg of compound; Moderate inhibition (51-71%); settings: route oral
Mus musculus [22] = assay: Antiexploratory activity (EXPL) of mice determined by an antimex activity meter, 50 mg/kg of dose was administered perorally; Moderate inhibition (51-71%); settings: route oral
Mus musculus [23] = assay: Antimaximal electroshock seizure (MES) activity in mice after peroral administration of 100 mg/kg of compound; 2/5; settings: route oral
Mus musculus [24] = assay: Antiexploratory activity (EXPL) of mice determined by an antimex activity meter, 100 mg/kg of dose was administered perorally; No inhibition; settings: route oral
Mus musculus [25] = assay: Antitremorine activity(TRM) of mice after peroral administration of 100 mg/kg of compound; No inhibition; settings: route oral
Mus musculus [26] = assay: as §3; remark: listed apart in the source
How it was run: (§7)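 Male Std-ddY mice, 20-25 g, dosed orally with compound in 0.5% aqueous tragacanth. DOPAC was measured fluorometrically after purification by column chromatography on Sephadex G-10 and QAE-Sephadex. Brains from five mice per compound were pooled for each determination.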

Mus musculus [27] = assay: as §6; how it was run: as §7; remark: listed apart in the source
Mus musculus [28] = assay: The homovanillic acid (HVA) levels in mouse brain at 10 mg/kg of dose.
How it was run: (§8)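 Mice dosed orally in 0.5% aqueous tragacanth; brains of five mice per compound pooled. Homovanillic acid measured in brain extracts and reported as brain level.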

Mus musculus [29] = assay: The homovanillic acid (HVA) levels in mouse brain at 50 mg/kg of dose.; how it was run: as §8
Mus musculus [30] = assay: Exploratory activity of mice determined by an antimex activity meter, 10 mg/kg of dose was administered perorally; settings: route oral
Mus musculus [31] = assay: Exploratory activity of mice determined by an antimex activity meter, 50 mg/kg of dose was administered perorally; settings: Mus musculus, po
How it was run: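 Male Std-ddY mice (20-25 g), five per dose; compound in 0.5% aqueous tragacanth given orally. Two hours later each mouse placed in an Animex activity meter cage and locomotor activity counted for 3 min. Mean suppression expressed as percent inhibition of control; ED50 by Litchfield-Wilcoxon.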

Mus musculus [32] = assay: Antireserpine activity (RES) of mice after peroral administration of 50 mg/kg of compound; Slight inhibition (31-50%); settings: route oral
Mus musculus [33] = assay: Antiexploratory activity (EXPL) of mice determined by an antimex activity meter, 50 mg/kg of dose was administered perorally; potent inhibition; settings: route oral
Mus musculus [34] = assay: Antiexploratory activity (EXPL) of mice determined by an antimex activity meter, 10 mg/kg of dose was administered perorally; No inhibition; settings: route oral
Mus musculus [35] = assay: Antipentylene tetrazole activity was determined in mice when administered perorally; settings: po
How it was run: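 Groups of five male Std-ddY mice received compound orally in 0.5% tragacanth, then pentylenetetrazole 175 mg/kg ip. Blockade of the tonic extensor component scored as anticonvulsant. ED50 was the dose protecting 50% of animals (Litchfield-Wilcoxon).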

Mus musculus [36] = assay: Antimaximal electroshock seizure activity was determined in mice when administered perorally; settings: po
Mus musculus [37] = assay: Antiexploratory activity (EXPL) of mice determined by an antimex activity meter, 100 mg/kg of dose was administered perorally; settings: route oral

**Q.** Which results are given for `CN1CCN(C2=Nc3ccccc3CC=C2c2cccc(Cl)c2)CC1.Cl.Cl`?
**A.** Activity (Mus musculus [1]): 0; inhibition in vivo at 100 mg/kg (Mus musculus [2]): 51%; inhibition in vivo at 50 mg/kg (Mus musculus [3]): < 30%

**Q.** `CN1CCN(C2=Nc3cc(Cl)ccc3Nc3ccccc32)CC1` [CLOZAPINE] was tested. Which inhibition in vivo at 1 mg/kg (Canis familiaris [4]) did it give?
**A.** 27.4%

**Q.** What about the ED50 (Canis familiaris [5]) of the same compound?
**A.** 12.6 mg/kg

**Q.** What about the inhibition in vivo at 10 mg/kg (Mus musculus [6]) of the same compound?
**A.** 50.6%

**Q.** What about the ED50 (Mus musculus [7]) of the same compound?
**A.** 9.68 mg/kg

**Q.** What about the ED50 (Mus musculus [8]) of the same compound?
**A.** > 100 mg/kg

**Q.** What about the ED50 (Mus musculus [9]) of the same compound?
**A.** 15.8 mg/kg

**Q.** And the ED50 (Mus musculus [10])?
**A.** 8.45 mg/kg

**Q.** What about the Control % at 10 mg/kg (Mus musculus [11]) of the same compound?
**A.** 128%

**Q.** What about the Control % at 10 mg/kg (Mus musculus [12]) of the same compound?
**A.** 106%

**Q.** And the Control % at 50 mg/kg (Mus musculus [13])?
**A.** 274%

**Q.** And the inhibition in vivo at 50 mg/kg (Mus musculus [14])?
**A.** 87.8%

**Q.** What about the Control % at 50 mg/kg (Mus musculus [15]) of the same compound?
**A.** 324%

**Q.** What about the ED50 (Rattus norvegicus) of the same compound?
**A.** 77.1 mg/kg

**Q.** Which Activity (Mus musculus [16]) does the source give for `CCc1ccc2c(c1)CC=C(c1ccccc1)C(N1CCN(CCO)CC1)=N2.Cl.Cl` here?
**A.** 0

**Q.** What about the Activity (Mus musculus [17]) of the same compound?
**A.** 5

**Q.** What about the Inhibition (Mus musculus [18]) of the same compound?
**A.** <30%

**Q.** What about the inhibition in vivo at 100 mg/kg (Mus musculus [19]) of the same compound?
**A.** 51%

**Q.** And the inhibition in vivo at 100 mg/kg (Mus musculus [20])?
**A.** < 30%

**Q.** Which results are given for `CN1CCN(C2=Nc3ccccc3CC=C2c2ccc(O)cc2)CC1`?
**A.** inhibition in vivo at 50 mg/kg (Mus musculus [21]): 51%; inhibition in vivo at 50 mg/kg (Mus musculus [22]): 51%

**Q.** What does the source list for `CCN1CCN(C2=Nc3ccc(Br)cc3CC=C2c2ccc(Cl)cc2)CC1.O=C(O)/C=C/C(=O)O`?
**A.** Activity (Mus musculus [23]): 2; inhibition in vivo at 100 mg/kg (Mus musculus [24]): < 30%; inhibition in vivo at 100 mg/kg (Mus musculus [25]): < 30%; inhibition in vivo at 100 mg/kg (Mus musculus [20]): < 30%

**Q.** For `CCN1CCN(C2=Nc3ccccc3CC=C2c2ccc(F)cc2)CC1.Cl.Cl`, which inhibition in vivo at 1 mg/kg (Canis familiaris [4]) is on record?
**A.** 100%

**Q.** And the Control (Mus musculus [26])?
**A.** 287%

**Q.** What about the Control (Mus musculus [27]) of the same compound?
**A.** 345%

**Q.** And the Control (Mus musculus [28])?
**A.** 432%

**Q.** And the Control (Mus musculus [29])?
**A.** 461%

**Q.** What about the inhibition in vivo at 10 mg/kg (Mus musculus [30]) of the same compound?
**A.** 10.6%

**Q.** What about the inhibition in vivo at 50 mg/kg (Mus musculus [31]) of the same compound?
**A.** 86.8%

**Q.** What about the inhibition in vivo at 50 mg/kg (Mus musculus [32]) of the same compound?
**A.** 31%

**Q.** What about the inhibition in vivo at 50 mg/kg (Mus musculus [33]) of the same compound?
**A.** > 71%

**Q.** What about the inhibition in vivo at 10 mg/kg (Mus musculus [34]) of the same compound?
**A.** < 30%

**Q.** What does the source list for `Cl.Cl.OCCN1CCN(C2=Nc3ccc(F)cc3CC=C2c2ccccc2)CC1`?
**A.** Activity (Mus musculus [1]): 0; ED50 (Mus musculus [35]): > 500 mg/kg; ED50 (Mus musculus [36]): > 500 mg/kg; inhibition in vivo at 100 mg/kg (Mus musculus [37]): > 71%; inhibition in vivo at 100 mg/kg (Mus musculus [25]): < 30%; inhibition in vivo at 100 mg/kg (Mus musculus [20]): < 30%

From ChEMBL document CHEMBL1124216, “A novel class of potential central nervous system agents. 3-Phenyl-2-(1-piperazinyl)-5H-1-benzazepines” (1988)
